Sampled rows, rich in hits. Any-hit rate of the full collection: about 2.6%.
MC4R antag cAMP: human MC4R antagonism in cAMP assay; P32245; hit rate 0.48% among 360,000; MC4R-expressing cells, MTII-stimulated cAMP, LANCE TR-FRET; inhibition, % at 6.5 µM;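 active = inhibition above its plate's cutoff, the mean of tested wells on that plate plus 3 SD, cut at about 29% in these data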;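 note: 0% = Melanotan II alone and 100% = Melanotan II plus saturating MCL0020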
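System – human MC4R-expressing U2OS cells · Also added – Melanotan II · Dosing – one concentration, 6.5 µM nominal · Timing – 30-min compound, 1-h challenge, 1-h detection, room temperature · Measured by – Eu-cAMP/anti-cAMP TR-FRET, emission 671 nm · Replicates – singlicate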
hiPSC survival: hiPSC single-cell survival enhancement. ATPlite luminescence; 100% = ROCK inhibitor wells, 0% = DMSO. survival enhancement, % at 20 µM. hit rate 0.044% among 360,000. AID 602274; in the data active = survival enhancement above about 18%;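 note: cells exposed to compounds for 16 hours before the ATP read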
MC4R ag barr: activates human MC4R beta-arrestin recruitment. P32245. activation, % at 8.9 µM. hit rate 0.98% among 360,000. U2OS MC4R beta-arrestin complementation, luminescence; percent of melanotan II response, DMSO zero;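 active = activation above a per-plate cutoff, the mean activation of sample wells on that plate plus 3 SD, cut at about 8% in these data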
Exocytosis inh: blocks lytic granule exocytosis; TALL-104 LAMP-1 surface exposure, flow cytometry; cells stimulated with thapsigargin and PMA; inhibition, % at 10 µM; hit rate 0.66% among 360,000; AID 651702;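 active = inhibition above about 55%, limit read from the data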
Tb MetRS inh: blocks T. brucei methionyl-tRNA synthetase activity. purified T. brucei MetRS, ATP depletion, Kinase-Glo luminescence. inhibition, % at 11.9 µM. hit rate 0.4% among 360,000;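 active = inhibition above a per-plate cutoff of the control wells' mean inhibition plus 3 SD, cut at about 5.5% in these data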;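 note: 0% = DMSO wells median and 100% = median of wells with control inhibitor compound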
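Assay system: T. brucei methionyl-tRNA synthetase, purified | Medium: HEPES buffer with MgCl2, KCl, DTT, spermine, BSA, pyrophosphatase | Compound: 11.9 µM single point | Incubation: 15 min enzyme-compound preincubation, 2 h reaction, 10 min detection, 25 °C | Measured by: Kinase-Glo luciferase luminescence reporting remaining unconsumed ATP | Measure: % inhibition normalized to control-well medians | Replication: Singlicate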
ABCB6 inh 2: blocks the human ABCB6 transporter; Q9NP58; K562-ABCB6 porphyrin accumulation, flow cytometry, 1 h; stronger effect = lower value; fluorescence ratio to DMSO, % at 10 µM; hit rate 0.19% among 360,000; AID 602162;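 active = fluorescence ratio to DMSO below 75%, the collection mean minus 3 SD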;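 note: signal is porphyrin accumulated inside mitochondria; 100% equals median channel fluorescence of DMSO control wells; lower ratio means ABCB6 inhibition with less porphyrin fluorescence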
TbMetRS confirm: Trypanosoma brucei MetRS inhibition confirmed; shares compounds with Tb MetRS inh; T. brucei MetRS enzyme, luminescence (ATP depletion); inhibition, % at 11.9 µM; hit rate 93% among 1,400; in the data active = inhibition above about 7%
Jurkat tox: Jurkat T cell cytotoxicity for MetRS hits | shares compounds with Tb MetRS inh | Jurkat cells viability, ATP luminescence | inhibition, % at 8.3 µM | hit rate 12% among 1,400 | AID 624413; in the data active = inhibition above about 15%;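 note: 0% = vehicle and 100% = reference inhibitor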
TbMetRS FP orth: orthogonal test for Trypanosoma brucei MetRS inhibitors | shares compounds with Tb MetRS inh | AID 651607 | hit rate 44% among 1,400 | inhibition, % at 11.9 µM | purified T. brucei MetRS, fluorescence polarization; in the data active = inhibition above about 17%;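 note: 0% = vehicle wells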
* hit, by the source's call; x = no result given.

SMILES	MC4R antag cAMP	hiPSC survival	MC4R ag barr	Exocytosis inh	Tb MetRS inh	ABCB6 inh 2	TbMetRS confirm	Jurkat tox	TbMetRS FP orth
O=C1c2[nH]nc(-c3ccccc3O)c2C(c2cccc(Cl)c2)N1Cc1ccco1 (centres undefined)	-8	-1	6	9	-1	78	x	x	x
COc1ccc(C(=O)N/C(=C/c2cccnc2)C(=O)N2CCCCCC2)cc1OC	-1	0	2	2	-1	101	x	x	x
O=C(CCC(=O)Nc1ccc(Cl)cc1Cl)NNC(=O)Nc1ccccc1	-4	1	-1	-1	13*	101	26*	0	6
CC(Oc1cc2oc(=O)c3c(c2cc1Cl)CCCC3)C(=O)NCc1cccnc1 (centres undefined)	13	0	-1	-17	1	97	x	x	x
Cc1nonc1NC(=O)CSc1nc2ccccc2[nH]1	0	-1	0	-1	0	90	x	x	x
CC(=O)Nc1ccc(CN2CCCCCC2)cc1	2	0	-1	-5	-1	99	x	x	x
CCOc1ccc(-c2cc(C(=O)NCCCn3ccnc3)c3ccccc3n2)cc1	-6	0	-5	-1	2	97	x	x	x
COc1ccc(/C=N/n2c(=O)[nH]c3c([nH]c4ccc(Br)cc43)c2=O)cc1CN1CCOCC1	5	-1	-2	-4	6.2*	97	14*	11	9
O=C(CCNS(=O)(=O)c1ccc(Br)s1)Nc1ccc(Cl)cc1	18	0	3	-2	78*	93	85*	8	69*
CSc1nnc2c3cc(F)ccc3n(Cc3ccccc3)c2n1	-1	-1	1	-1	0	100	x	x	x
Cc1ccc(C(CNC(=O)Nc2ccc(Cl)cc2)N2CCN(C)CC2)cc1 (centres undefined)	2	0	-1	6	8.1*	99	30*	10	10
CC(C(=O)Nc1cccc([N+](=O)[O-])c1)n1nnc2ccccc21 (centres undefined)	5	-3	-1	0	20*	97	31*	5	10
CCOc1ccc(-c2nnc3ccc(SCC(=O)N4CCCCC4)nn23)cc1	0	7	-2	21	0	89	x	x	x
CCN(C(=O)CSc1nc2ccc(Cl)cc2[nH]1)C1CCS(=O)(=O)C1 (centres undefined)	8	0	0	2	5.7*	102	23*	-5	6
O=C(OCC(=O)c1c[nH]c2ccccc12)c1ccc([N+](=O)[O-])s1	-5	-2	-1	0	10*	102	23*	5	7
COc1ccccc1CNC(=O)c1ccc2nc(N3CCOCC3)sc2c1	-1	-1	-2	9	0	98	x	x	x
Cc1c(NS(=O)(=O)c2cc(C(=O)NCc3cccc(Cl)c3)ccc2Cl)c(=O)n(-c2ccccc2)n1C	5	-2	-2	-2	11*	98	34*	0	24*
Cc1cccc(CN2CCN(C3CN(Cc4cn(Cc5cccc(Cl)c5)nn4)S(=O)(=O)C3)CC2)c1 (centres undefined)	x	0	x	3	-1	102	x	x	x
CN(Cc1ccccc1)c1cc(Cl)nc(N)n1	11	0	0	0	0	104	x	x	x
CN/C=C1\C(=O)C(C)(C)Oc2ccc3ccc(=O)oc3c21	9	1	-2	0	-1	104	x	x	x
Cc1ccc(-c2nnn(CC(=O)N(c3cccc(F)c3)C(C(=O)NC(C)(C)C)c3ccco3)n2)o1 (centres undefined)	0	-2	0	-3	-1	93	x	x	x
CCOC(=O)C(NC(=O)c1ccccc1)=C1CCCCC1	1	2	1	-2	-2	113	x	x	x
COc1ccc(CNCCC(c2ccc(OC(C)C)cc2)C(C)C)cc1OC (centres undefined)	7	-4	1	15	-1	100	x	x	x
Cc1ccc(C)c(CSc2nnc([C@@H]3CCCN3)o2)c1	-5	0	0	-12	0	103	x	x	x
CSCC[C@H](NC(=O)c1ccc(Cl)c([N+](=O)[O-])c1)c1nc2ccccc2[nH]1	22	-1	-3	-1	56*	100	73*	9	43*
SMILES	MC4R antag cAMP	hiPSC survival	MC4R ag barr	Exocytosis inh	Tb MetRS inh	ABCB6 inh 2	TbMetRS confirm	Jurkat tox	TbMetRS FP orth
COc1ccccc1C(=O)C1CCCN(C(=O)c2cccc(-n3cccn3)c2)C1 (centres undefined)	11	-1	0	-4	0	100	x	x	x
COCCNC(=O)CSc1ccc(-c2nc3ccccc3[nH]2)cn1	14	0	1	7	11*	97	19*	2	0
Cc1cccc(NC(=S)NC(NC(=O)OCc2ccccc2)C(Cl)(Cl)Cl)c1 (centres undefined)	19	-1	4	-4	0	102	x	x	x
COc1ccc(NC(=O)CCNS(=O)(=O)c2ccc(Cl)c([N+](=O)[O-])c2)cc1S(N)(=O)=O	1	0	0	2	-1	95	x	x	x
O=C(NCCc1nc2ccccc2[nH]1)c1ccc([N+](=O)[O-])cc1	16	0	0	0	36*	103	58*	4	29*
Cc1cc(C)c2c(N)c(C(=O)Nc3ccccc3F)sc2n1	0	-1	0	7	-1	91	x	x	x
CC(=O)Nc1ccc(S(=O)(=O)NCCNS(=O)(=O)c2ccc(NC(C)=O)cc2)cc1	-3	0	-1	7	0	106	x	x	x
O=C(NCc1cccc(Cl)c1)c1cccc(S(=O)(=O)N2CCCC2)c1	3	0	1	2	13*	98	43*	2	26*
O=C(NCCc1nc2ccccc2[nH]1)/C(=C/c1ccc2c(c1)OCO2)NC(=O)c1ccc(Cl)cc1Cl	17	0	-2	1	8.0*	98	11*	0	5
O=C(NC(Cc1ccccc1)c1nc2ccccc2[nH]1)c1ccc(Cl)c([N+](=O)[O-])c1 (centres undefined)	19	-4	-2	4	20*	104	26*	11	12
CS(=O)(=O)c1cnc2c(-c3ccsc3)cnn2c1N	0	0	3	3	-1	94	x	x	x
OC(c1cc(F)cc(Cl)c1)c1ncc(-c2cccc(C(F)(F)F)c2)[nH]1 (centres undefined)	-18	-1	0	-12	16*	894	45*	4	31*
S=C(NCc1ccccc1)NCc1ccccc1Cl	0	0	0	2	0	98	x	x	x
